This is an account of results in paper PMC3668520 (FEBS Open Bio, 2013).

For experiment [1], the system named is EBI2. The settings on record: at 5 μM; ref PubChem BioAssay ID: 651636; cited from earlier work.
In experiment [2] the target is FLAG-tagged human EBI2 (Homo sapiens, UniProt P32249). Description: [35S]GTPγS binding to membranes from CHO cells stably expressing EBI2. The format is biochemical. In outline:
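Membranes from CHO Flp-In cells stably expressing M1-FLAG-EBI2 or pcDNA5 (10 μg) were incubated 30 min with ligands and 1 nM [35S]GTPγS. WGA SPA beads (2.8 mg/mL) were then added for 30 min, followed by centrifugation and scintillation counting. Nonspecific binding was defined with 40 μM unlabelled GTPγS. Inhibition was run at 1 nM 7α,25-OHC. Agonist curves were run at 0, 100 nM, 1 μM and 10 μM antagonist. Kd and slope come from Schild regression (x-intercept). Three independent experiments.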

Experiment [3] has as its system B cells isolated from wt and EBI2-overexpressing C57BL/6 mice. Description: Ex vivo B cell chemotaxis. Type of experiment: cell-based, mouse. In outline: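 B cells came from wt and EBI2-overexpressing C57BL/6 mice. 7α,25-OHC and/or test compound was placed in the lower chamber, and 200,000 cells went onto 5 μm-pore filters. After 5 h at 37 °C, migrated cells were quantified by CellTiterGlo luminescence. Agonist response is expressed as chemotactic index (four experiments). Inhibition was tested on EBI2-overexpressing cells with 0.1 nM 7α,25-OHC, relative to agonist alone (three experiments).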

Experiment [4] relates to FLAG-tagged human EBI2 (ERK1/2 phosphorylation). Description: ERK1/2 phosphorylation in CHO cells stably expressing EBI2. Type of experiment: cell-based. The settings on record: 10 min, read-out: EC50, ERK1/2 activation.
The test system of experiment [5] is FLAG-tagged human EBI2 (p38 phosphorylation). Kind of experiment: p38 phosphorylation in CHO cells stably expressing EBI2. Type of experiment: cell-based. The note with it: serum-starved CHO EBI2 cells; ptx-sensitive.

pEC50: −log10 of the molar value.

FLAG-tagged human EBI2, sequence (P32249 whole entry): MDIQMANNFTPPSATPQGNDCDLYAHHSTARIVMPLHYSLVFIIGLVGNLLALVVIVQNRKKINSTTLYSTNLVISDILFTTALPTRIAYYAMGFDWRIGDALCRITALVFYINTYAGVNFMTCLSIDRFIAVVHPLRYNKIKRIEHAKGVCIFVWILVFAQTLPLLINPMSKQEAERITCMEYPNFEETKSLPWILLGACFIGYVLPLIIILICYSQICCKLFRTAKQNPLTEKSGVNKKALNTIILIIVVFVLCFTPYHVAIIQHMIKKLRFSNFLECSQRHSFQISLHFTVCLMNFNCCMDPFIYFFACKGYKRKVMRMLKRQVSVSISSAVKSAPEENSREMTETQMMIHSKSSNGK

Turning to `O=C(/C=C/c1ccc(Cl)cc1)N1CCN(c2c(Cl)cccc2[N+](=O)[O-])CC1` [CID: 5804570], the “Suppression of 7α,25-OHC-induced β-arrestin recruitment” value in experiment [1] was “best compound”.
With `C[C@H](CCCC(C)(C)O)[C@H]1CC[C@H]2[C@@H]3[C@H](O)C=C4C[C@@H](O)CC[C@]4(C)[C@H]3CC[C@]12C` [7α,25-OHC, 7α,25-dihydroxycholesterol], the pEC50 in experiment [2] is 9.00; in experiment [3] (Mus musculus, B-cell, read-out: EC50, chemotaxis), 10.00; in experiment [4], 8.52. Also, the “Concentration at which chemotaxis peaked” value in experiment [3] (both wt and EBI2-OE B cells) is listed as 1 nM. In experiment [5], the p38 activation entry is on record as “dose-dependently activated”.
